Each block holds one compound with its values, some of them ahead of it. Activity calls are given as the source filed them. The rule behind the calls is not given here.
Columns and labels:
[1] = Toxicity in mouse allografted with AXL expressing mouse MXT cells assessed as morbidity at 15 mg/kg, ip qd administered 21 consecutive days; format: organism-based; conditions: in vivo
[2] = Antitumor activity against AXL expressing mouse MXT cells allografted in mouse assessed as survival time at 5 mg/kg, ip qd administered 21 consecutive days (reference value: 100%); format: functional
Summary of the method: (§1)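 MXT mammary tumour cells implanted subcutaneously and staged to about 125 mm3. Dosing then began: once daily ip for 21 consecutive days, at 5 or 15 mg/kg, alongside a vehicle group, with 7 animals per group. Survival in days was recorded for each animal and given as mean ± SD, and as T/C% against the vehicle group (vehicle = 100%).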

[3] = Antitumor activity against AXL expressing mouse MXT cells allografted in mouse assessed as survival time at 15 mg/kg, ip qd administered 21 consecutive days; format: functional; summary of the method: as §1
[4] = target: Tyrosine-protein kinase CSK (Homo sapiens, UniProt P41240); assay: Inhibition of CSK (unknown origin) using fluorescence labeled peptide as substrate at 10 uM by IMAP assay
Summary of the method: (§2)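 IMAP fluorescence-polarization kinase assay at 10 µmol/L compound, run in triplicate by a contract lab. A fluorescently labeled substrate peptide is phosphorylated, then nanoparticles carrying trivalent metal bind the phosphopeptide and slow its rotation. Read-out is fluorescence polarization, expressed as percent inhibition.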

[5] = target: Proto-oncogene tyrosine-protein kinase receptor Ret (Homo sapiens) (UniProt P07949); assay: Inhibition of RET (unknown origin) using fluorescently-labeled peptide as substrate at 10 uM by IMAP fluorescence polarization assay
[6] = target: Insulin receptor (Homo sapiens) (UniProt P06213); assay: Inhibition of INSR (unknown origin) using fluorescence labeled peptide as substrate at 10 uM by IMAP assay; summary of the method: as §2
Sequence of Insulin receptor (Homo sapiens) (P06213 28-758 limits assumed): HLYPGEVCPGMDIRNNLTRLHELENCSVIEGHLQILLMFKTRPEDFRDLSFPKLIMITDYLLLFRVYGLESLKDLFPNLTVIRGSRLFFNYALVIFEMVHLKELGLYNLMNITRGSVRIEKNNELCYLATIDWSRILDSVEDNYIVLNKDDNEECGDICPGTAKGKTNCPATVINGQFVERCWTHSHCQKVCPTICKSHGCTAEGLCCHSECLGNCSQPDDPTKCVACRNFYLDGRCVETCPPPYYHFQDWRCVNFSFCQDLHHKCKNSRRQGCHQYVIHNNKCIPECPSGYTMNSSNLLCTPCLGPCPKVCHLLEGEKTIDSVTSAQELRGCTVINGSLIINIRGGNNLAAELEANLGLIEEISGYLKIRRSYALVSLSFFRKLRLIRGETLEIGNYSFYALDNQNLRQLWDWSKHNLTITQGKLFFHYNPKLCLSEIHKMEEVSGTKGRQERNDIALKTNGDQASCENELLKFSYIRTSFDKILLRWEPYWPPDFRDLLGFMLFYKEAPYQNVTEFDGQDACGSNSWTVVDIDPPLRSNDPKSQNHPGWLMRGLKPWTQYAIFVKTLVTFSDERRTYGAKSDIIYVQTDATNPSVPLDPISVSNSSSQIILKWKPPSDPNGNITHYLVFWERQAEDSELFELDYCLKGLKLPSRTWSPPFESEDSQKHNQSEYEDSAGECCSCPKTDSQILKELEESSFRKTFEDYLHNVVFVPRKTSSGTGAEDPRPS
Sequence of Insulin receptor (Homo sapiens) (P06213 763-1382 limits assumed): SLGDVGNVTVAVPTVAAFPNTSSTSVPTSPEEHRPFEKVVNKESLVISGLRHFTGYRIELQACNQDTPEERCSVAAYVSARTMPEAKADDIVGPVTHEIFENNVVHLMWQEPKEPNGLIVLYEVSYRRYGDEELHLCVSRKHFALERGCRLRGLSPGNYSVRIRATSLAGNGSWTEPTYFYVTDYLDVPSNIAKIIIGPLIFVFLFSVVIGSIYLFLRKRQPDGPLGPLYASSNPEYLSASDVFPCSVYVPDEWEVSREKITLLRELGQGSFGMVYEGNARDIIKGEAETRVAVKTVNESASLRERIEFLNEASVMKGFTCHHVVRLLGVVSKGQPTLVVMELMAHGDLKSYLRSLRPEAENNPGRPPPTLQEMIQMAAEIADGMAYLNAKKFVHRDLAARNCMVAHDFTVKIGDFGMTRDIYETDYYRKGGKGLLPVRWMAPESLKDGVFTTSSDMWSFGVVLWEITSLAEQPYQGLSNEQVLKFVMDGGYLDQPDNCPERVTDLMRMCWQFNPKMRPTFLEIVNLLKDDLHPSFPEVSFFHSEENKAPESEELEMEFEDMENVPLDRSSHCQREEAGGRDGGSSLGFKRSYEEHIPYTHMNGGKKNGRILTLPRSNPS

[7] = target: Tyrosine-protein kinase JAK3 (Homo sapiens) (UniProt P52333); assay: Inhibition of JAK3 (unknown origin) using fluorescence labeled peptide as substrate at 10 uM by IMAP assay
[8] = target: Receptor-type tyrosine-protein kinase FLT3 (Homo sapiens) (UniProt P36888); assay: Inhibition of FLT3 (unknown origin) using fluorescence labeled peptide as substrate at 10 uM by IMAP assay; summary of the method: as §2
[9] = target: Epithelial discoidin domain-containing receptor 1 (Homo sapiens) (UniProt Q08345); assay: Binding affinity to DDR1 (unknown origin) at 10 uM
[10] = target: Serine/threonine-protein kinase B-raf (Homo sapiens) (UniProt P15056); assay: Binding affinity to BRAF (unknown origin) at 10 uM
[11] = target: Receptor tyrosine-protein kinase erbB-2 (Homo sapiens) (UniProt P04626); assay: Inhibition of ERBB2 (unknown origin) using biotinylated peptide as substrate at 10 uM by TR-FRET assay
Summary of the method: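 HTRF (TR-FRET) kinase assay at 10 µmol/L compound, in triplicate. A biotinylated kinase-specific peptide is phosphorylated. Detection uses a europium cryptate-labeled anti-phospho-residue antibody as donor and XL665-streptavidin as acceptor. Result is percent inhibition.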

[12] = target: Tyrosine-protein kinase SYK (Homo sapiens) (UniProt P43405); assay: Inhibition of SYK (unknown origin) using fluorescence labeled peptide as substrate at 10 uM by IMAP assay
Summary of the method: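 Kinase selectivity profiling, run by a contract lab, with the test compound at 10 µmol/L in triplicate. In the IMAP format, the kinase phosphorylates a fluorescently labelled substrate peptide in solution. A binding solution of trivalent metal-based nanoparticles is then added to capture the phosphopeptide, and the drop in rotational speed is read as fluorescence polarization. Results are given as percent inhibition of each kinase.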

[13] = target: 5-azacytidine-induced protein 2 (Homo sapiens, UniProt Q9H6S1); assay: Binding affinity to AZI2 in SILAC-labeled human MDA-MB-231 cells lysate by mass spectrometry based kinAffinity assay; format: subcellular
Sequence of 5-azacytidine-induced protein 2 (Q9H6S1 whole entry): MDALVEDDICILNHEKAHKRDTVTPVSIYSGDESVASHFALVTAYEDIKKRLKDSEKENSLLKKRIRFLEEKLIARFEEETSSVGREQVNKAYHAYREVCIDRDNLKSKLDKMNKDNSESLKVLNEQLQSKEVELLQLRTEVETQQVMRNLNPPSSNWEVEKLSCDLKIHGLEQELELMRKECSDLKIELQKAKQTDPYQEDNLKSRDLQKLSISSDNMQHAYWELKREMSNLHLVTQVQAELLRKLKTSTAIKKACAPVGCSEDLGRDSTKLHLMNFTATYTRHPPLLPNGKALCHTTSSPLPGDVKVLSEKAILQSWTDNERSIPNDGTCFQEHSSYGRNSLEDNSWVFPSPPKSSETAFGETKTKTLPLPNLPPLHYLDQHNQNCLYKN
Summary of the method: (§3)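 Chemical proteomics: MDA-MB-231 lysate bound to matrix of immobilized broad kinase inhibitors at several densities (BC50), then competed with increasing free compound (CC50); proteins quantified by mass spectrometry, Kd via Cheng-Prusoff. Two competition formats run in parallel to check equilibrium.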

[14] = target: Enoyl-CoA hydratase, mitochondrial (Homo sapiens, UniProt P30084); assay: Binding affinity to ECHS1 in SILAC-labeled human MDA-MB-231 cells lysate by mass spectrometry based kinAffinity assay; format: subcellular; summary of the method: as §3
[15] = target: TANK-binding kinase 1-binding protein 1 (Homo sapiens, UniProt A7MCY6); assay: Binding affinity to TBKBP1 in SILAC-labeled human MDA-MB-231 cells lysate by mass spectrometry based kinAffinity assay; format: subcellular
Sequence of TANK-binding kinase 1-binding protein 1 (A7MCY6 whole entry): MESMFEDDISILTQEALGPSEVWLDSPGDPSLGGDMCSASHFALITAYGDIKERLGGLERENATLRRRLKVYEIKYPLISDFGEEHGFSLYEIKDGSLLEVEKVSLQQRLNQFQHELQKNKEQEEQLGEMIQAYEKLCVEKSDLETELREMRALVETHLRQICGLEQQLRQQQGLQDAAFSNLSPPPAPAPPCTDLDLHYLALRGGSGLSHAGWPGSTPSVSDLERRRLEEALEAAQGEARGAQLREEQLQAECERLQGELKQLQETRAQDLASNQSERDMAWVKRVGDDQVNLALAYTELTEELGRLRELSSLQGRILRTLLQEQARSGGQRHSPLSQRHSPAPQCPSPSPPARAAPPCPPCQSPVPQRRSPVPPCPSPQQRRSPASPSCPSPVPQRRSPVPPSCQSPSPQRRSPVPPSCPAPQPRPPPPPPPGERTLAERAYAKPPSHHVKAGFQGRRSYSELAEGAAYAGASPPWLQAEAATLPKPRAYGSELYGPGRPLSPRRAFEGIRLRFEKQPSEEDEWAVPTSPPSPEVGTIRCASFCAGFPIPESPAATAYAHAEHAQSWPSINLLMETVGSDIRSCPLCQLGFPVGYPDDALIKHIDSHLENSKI
Summary of the method: (§4)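 MDA-MB-231 lysate applied to KinAffinity matrix of immobilized broadband kinase inhibitors at graded densities to obtain BC50 per target. Competition then run with increasing free compound to give CC50; Kd derived by Cheng-Prusoff. Two competition experiments in parallel to check equilibrium, one with lysate pre-incubated with compound before adding matrix. Quantitation by mass spectrometry.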

TGF-beta receptor type-1 = TGF-beta receptor type-1 (Homo sapiens, UniProt P36897); assay: Binding affinity to TGFBR1 in SILAC-labeled human MDA-MB-231 cells lysate by mass spectrometry based kinAffinity assay; format: subcellular; summary of the method: as §4
LIM domain kinase 2 = LIM domain kinase 2 (Homo sapiens, UniProt P53671); assay: Binding affinity to LIMK2 in SILAC-labeled human MDA-MB-231 cells lysate by mass spectrometry based kinAffinity assay; format: subcellular; summary of the method: as §3
[16] = target: Protein-tyrosine kinase 2-beta (Homo sapiens, UniProt Q14289); assay: Binding affinity to PYK2 in SILAC-labeled human MDA-MB-231 cells lysate by mass spectrometry based kinAffinity assay; format: subcellular; summary of the method: as §4
[17] = target: Hepatocyte growth factor receptor (Homo sapiens, UniProt P08581); assay: Binding affinity to MET in SILAC-labeled human MDA-MB-231 cells lysate by mass spectrometry based kinAffinity assay; format: subcellular; summary of the method: as §3
Sequence of Hepatocyte growth factor receptor (P08581 whole entry): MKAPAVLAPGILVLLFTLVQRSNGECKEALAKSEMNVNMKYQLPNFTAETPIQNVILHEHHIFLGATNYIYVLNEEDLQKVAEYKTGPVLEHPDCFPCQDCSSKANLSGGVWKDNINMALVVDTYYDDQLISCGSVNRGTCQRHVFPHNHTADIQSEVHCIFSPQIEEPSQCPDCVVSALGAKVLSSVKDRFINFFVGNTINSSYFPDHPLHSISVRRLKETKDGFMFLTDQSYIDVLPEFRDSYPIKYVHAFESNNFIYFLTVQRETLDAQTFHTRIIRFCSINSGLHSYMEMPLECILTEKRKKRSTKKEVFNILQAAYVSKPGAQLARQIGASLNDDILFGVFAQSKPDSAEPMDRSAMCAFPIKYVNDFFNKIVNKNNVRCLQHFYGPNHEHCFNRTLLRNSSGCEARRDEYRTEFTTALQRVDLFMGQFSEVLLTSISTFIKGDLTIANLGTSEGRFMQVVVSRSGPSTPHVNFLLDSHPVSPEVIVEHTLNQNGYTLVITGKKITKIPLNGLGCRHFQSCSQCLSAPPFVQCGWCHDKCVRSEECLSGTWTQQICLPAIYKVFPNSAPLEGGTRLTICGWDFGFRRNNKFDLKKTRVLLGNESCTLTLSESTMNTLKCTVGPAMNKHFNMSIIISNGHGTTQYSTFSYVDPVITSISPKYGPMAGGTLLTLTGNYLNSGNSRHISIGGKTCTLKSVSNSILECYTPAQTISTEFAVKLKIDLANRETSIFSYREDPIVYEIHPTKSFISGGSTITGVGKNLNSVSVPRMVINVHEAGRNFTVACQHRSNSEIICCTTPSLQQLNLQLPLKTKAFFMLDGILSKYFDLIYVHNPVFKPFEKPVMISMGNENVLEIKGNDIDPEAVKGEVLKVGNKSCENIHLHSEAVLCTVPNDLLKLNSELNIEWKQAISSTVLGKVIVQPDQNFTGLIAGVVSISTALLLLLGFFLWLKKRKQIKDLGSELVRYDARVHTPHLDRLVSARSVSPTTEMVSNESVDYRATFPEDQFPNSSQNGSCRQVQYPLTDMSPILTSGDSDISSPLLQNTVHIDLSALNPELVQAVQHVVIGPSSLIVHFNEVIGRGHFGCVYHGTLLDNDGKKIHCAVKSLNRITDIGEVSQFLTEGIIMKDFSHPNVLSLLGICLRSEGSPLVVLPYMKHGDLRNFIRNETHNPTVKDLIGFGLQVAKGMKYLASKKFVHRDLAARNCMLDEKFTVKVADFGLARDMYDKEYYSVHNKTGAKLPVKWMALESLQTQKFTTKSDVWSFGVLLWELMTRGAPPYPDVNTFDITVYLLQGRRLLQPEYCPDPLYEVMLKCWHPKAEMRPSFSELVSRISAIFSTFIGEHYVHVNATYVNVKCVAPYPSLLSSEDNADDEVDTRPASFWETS

[18] = Apparent volume of distribution in mouse at 3 mg/kg, iv by LC/MS/MS analysis; conditions: in vivo, read-out: Vz
MDA-MB-231 = assay: Antimetastatic activity against human MDA-MB-231 cells xenografted in mouse assessed as reduction in lymph node metastasis at 30 mg/kg, ip bid measured 3 times per week starting at day 12 by hematoxylin and eosin staining based assay relative to control; format: functional; set-up: scale not given: the % may be the effect or the level left
Summary of the method: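 Female SCID/Beige mice inoculated with 2 x 10^6 MDA-MB-231 cells in HBSS:Matrigel (1:1) into third mammary fat pad under ketamine/xylazine. Test agent 30 mg/kg ip twice daily (12 h apart) in PEG400/H2O 70:30, or paclitaxel 10 mg/kg iv three times weekly; 10 mice/group. Tumors measured three times weekly from day 12; lungs and lymph nodes excised, formalin-fixed, nodes H&E-scored (mean ± SEM).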

[19] = target: Mitogen-activated protein kinase kinase kinase kinase 4 (Homo sapiens, UniProt O95819); assay: Binding affinity to MAP4K4 in SILAC-labeled human MDA-MB-231 cells lysate by mass spectrometry based kinAffinity assay; format: subcellular; summary of the method: as §3
Sequence of Mitogen-activated protein kinase kinase kinase kinase 4 (O95819 whole entry): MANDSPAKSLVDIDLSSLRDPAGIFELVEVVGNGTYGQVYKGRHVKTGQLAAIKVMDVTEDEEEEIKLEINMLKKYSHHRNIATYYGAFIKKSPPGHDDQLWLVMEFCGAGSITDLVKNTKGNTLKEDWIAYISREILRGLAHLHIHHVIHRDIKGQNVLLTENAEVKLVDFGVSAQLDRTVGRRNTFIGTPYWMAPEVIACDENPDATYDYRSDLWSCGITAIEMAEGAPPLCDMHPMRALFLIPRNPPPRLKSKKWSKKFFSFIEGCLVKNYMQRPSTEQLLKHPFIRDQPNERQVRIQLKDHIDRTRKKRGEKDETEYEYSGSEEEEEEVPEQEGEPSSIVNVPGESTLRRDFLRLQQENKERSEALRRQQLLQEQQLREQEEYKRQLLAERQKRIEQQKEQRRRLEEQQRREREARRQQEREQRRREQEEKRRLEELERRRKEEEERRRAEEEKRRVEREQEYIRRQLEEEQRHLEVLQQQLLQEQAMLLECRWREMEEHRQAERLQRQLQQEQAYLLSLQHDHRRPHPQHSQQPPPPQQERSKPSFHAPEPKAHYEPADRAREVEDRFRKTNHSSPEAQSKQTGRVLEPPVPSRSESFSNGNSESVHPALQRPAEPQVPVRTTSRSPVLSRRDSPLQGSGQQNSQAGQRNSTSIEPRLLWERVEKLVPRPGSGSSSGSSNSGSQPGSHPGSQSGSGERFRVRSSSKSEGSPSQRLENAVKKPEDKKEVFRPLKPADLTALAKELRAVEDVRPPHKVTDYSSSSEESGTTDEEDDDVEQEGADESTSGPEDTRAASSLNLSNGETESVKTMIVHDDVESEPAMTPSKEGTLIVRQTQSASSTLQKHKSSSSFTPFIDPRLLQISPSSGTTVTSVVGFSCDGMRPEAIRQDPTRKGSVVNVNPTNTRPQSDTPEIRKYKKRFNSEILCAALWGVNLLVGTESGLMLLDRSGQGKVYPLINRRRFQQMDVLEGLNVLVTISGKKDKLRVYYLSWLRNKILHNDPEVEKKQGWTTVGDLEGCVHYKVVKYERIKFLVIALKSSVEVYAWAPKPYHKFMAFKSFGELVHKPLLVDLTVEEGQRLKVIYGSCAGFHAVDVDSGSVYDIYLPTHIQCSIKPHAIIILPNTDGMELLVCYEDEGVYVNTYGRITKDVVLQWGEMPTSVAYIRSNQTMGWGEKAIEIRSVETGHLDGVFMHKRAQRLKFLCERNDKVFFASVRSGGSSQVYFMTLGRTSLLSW

[20] = target: MAP/microtubule affinity-regulating kinase 4 (Homo sapiens, UniProt Q96L34); assay: Binding affinity to MARK4 in SILAC-labeled human MDA-MB-231 cells lysate by mass spectrometry based kinAffinity assay; format: subcellular; summary of the method: as §3

Structure (SMILES): COc1cc2c(Oc3ccc(NS(=O)(=O)c4cc(F)ccc4F)cc3F)ccnc2cc1OCCCN1CCCC(C)C1 (stereo not drawn)
- Activity [1]: Non-Toxic
- T/C [2]: 118%
- T/C [3]: 127%

- inhibition [4]: Active
- inhibition [5]: Active
- inhibition [6]: Active
- inhibition [7]: Active
- inhibition [8]: Active
- inhibition [9]: Active
- inhibition [10]: Active
- inhibition [11]: Active
- inhibition [12]: Active
Structure (SMILES): COc1cc2c(Oc3ccc(NS(=O)(=O)c4ccccc4C(F)(F)F)cc3F)ccnc2cc1OCCCN1CCN(C)CC1

- Kd(free) [13]: 2982 nM
- Kd(free) [14]: 9237 nM
- Kd(free) [15]: 2090 nM
- Kd(free) (TGF-beta receptor type-1): 205 nM
- Kd(free) (LIM domain kinase 2): 2784 nM
- Kd(free) [16]: 6928 nM
- Kd(free) [17]: 6 nM
Structure (SMILES): COc1cc2c(Oc3ccc(NS(=O)(=O)c4c(F)cccc4F)cc3F)ccnc2cc1OCCCN1CCN(C)CC1

- Vd [18]: 10.2 L/kg
- Kd(free) [19]: 3750 nM
- Kd(free) [20]: 5975 nM
Structure (SMILES): COc1cc2c(Oc3ccc(NS(=O)(=O)c4cc(F)ccc4F)cc3F)ccnc2cc1OCCCN1CCN(C)CC1
- Activity (MDA-MB-231): 14.3%

From ChEMBL document CHEMBL4371006, “Discovery of N-[4-(Quinolin-4-yloxy)phenyl]benzenesulfonamides as Novel AXL Kinase Inhibitors” (J Med Chem, 2018)
